Measured values published in ChEMBL document CHEMBL1129389, “Mechanism-based design of parasite-targeted artemisinin derivatives: synthesis and antimalarial activity of benzylamino and alkylamino ether analogues of artemisinin” (J Med Chem, 1996).

Key:
Plasmodium falciparum [1] = test: Antimalarial activity against Plasmodium falciparum HB3; type: functional, organism-based
In short: (§1)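 Parasites kept in continuous culture in human erythrocytes (2–5%) in RPMI 1640 with 25 mM HEPES, 32 mM NaHCO3 and 10% human serum, gassed 3% O2/4% CO2/93% N2. 48 h assay: 1% initial parasitemia, 5% hematocrit, ethanol stocks (final <1% ethanol); [3H]hypoxanthine added after 24 h at 37 °C, counted after further 24 h. IC50 by probit interpolation; triplicate.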

Plasmodium falciparum [2] = test: Antimalarial activity against Plasmodium falciparum K1; type: functional, organism-based; in short: as §1

Row | Compound | IC50 (Plasmodium falciparum [1]) | IC50 (Plasmodium falciparum [2])
1 | CCN(CC)Cc1ccc(CO[C@H]2OC3O[C@@]4(C)CC[C@H]5[C@H](C)CCC([C@H]2C)[C@@]35OO4)cc1 (stereo partly specified) | 3.1 nM | 1.4 nM
2 | C[C@@H]1CCC2[C@@H](C)[C@@H](OCc3ccc(CN4CCCCC4)cc3)OC3O[C@@]4(C)CC[C@@H]1[C@]32OO4 (stereo partly specified) | 12.2 nM | 9.8 nM
3 | C[C@@H]1CC[C@H]2[C@@H](C)C(=O)O[C@@H]3O[C@@]4(C)CC[C@@H]1[C@]32OO4 [ARTEMISININ] | 7.3 nM | 6.4 nM
4 | C[C@@H]1CCC2[C@@H](C)[C@@H](OCc3ccc(CN4CCOCC4)cc3)OC3O[C@@]4(C)CC[C@@H]1[C@]32OO4 (stereo partly specified) | 50 nM | 35 nM
5 | C[C@@H]1CCC2[C@@H](C)[C@@H](OCc3ccc(CN4CCCC4)cc3)OC3O[C@@]4(C)CC[C@@H]1[C@]32OO4 (stereo partly specified) | 2.3 nM | 2.3 nM
6 | CNCCO[C@H]1OC2O[C@@]3(C)CC[C@H]4[C@H](C)CCC([C@H]1C)[C@@]24OO3 (stereo partly specified) | 2.7 nM | 2.4 nM
7 | CCNCCO[C@H]1OC2O[C@@]3(C)CC[C@H]4[C@H](C)CCC([C@H]1C)[C@@]24OO3 (stereo partly specified) | 4.1 nM | 4.1 nM
8 | C[C@@H]1CCC2[C@@H](C)[C@@H](OCc3ccc(CO)cc3)OC3O[C@@]4(C)CC[C@@H]1[C@]32OO4 (stereo partly specified) | 4.2 nM | 4.4 nM
